Compound activity: PubChem, Johns Hopkins Ion Channel Center
The list is not random: actives were taken first. Their share in the collection is about 3.8%.
hERG protect – hERG (human) protection from proarrhythmic block; activation (rescue from dofetilide block), less the hit threshold, % at 10 µM; actives 0.51% (n = 310,000); AID 1511; CHO-hERG, FluxOR thallium flux, dofetilide IC70 present; Q12809;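 active = activation above the mean of controls blocked by dofetilide plus 5 SD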;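 also: thallium influx through hERG after potassium depolarization seen as dye fluorescence rise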
KCNQ1 pot – human KCNQ1 channel potentiation or activation | P51787 | CHO-K1 KCNQ1, thallium flux FluxOR fluorescence; active compounds read high | B-score at 10 µM | actives 0.35% (n = 310,000) | AID 2648;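 active = fluorescence ratio B-score, a plate-corrected score, at least three library SD, with initial intensity B-score within 5 SD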
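Assay system: stable KCNQ1 CHO-K1 line; medium: assay buffer, equal DMSO in all wells; timing: 90 min dye loading and 20 min compound exposure, both at room temperature; technique: kinetic FluxOR thallium fluorescence, 10-s 1-Hz baseline, 110-s post-stimulus read; read-out basis: B score of baseline-normalized fluorescence ratio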
KCNK9 block – inhibitors of human KCNK9 two-pore domain potassium channel; actives 1.2% (n = 310,000); HEK293 KCNK9, FluxOR thallium flux fluorescence; active compounds read low; B-score at 10 µM; Q9NPC2; AID 488922;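 active = ratio B-score over 3 SD below the library mean, with starting fluorescence within 5 SD of its mean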;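 also: negative B-score means less thallium flux so channel inhibition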
Kir21 inh – inhibitors of mouse Kir2.1 inward-rectifier potassium channel | B-score at 10 µM | HEK293-Kir2.1, FluxOR thallium flux fluorescence; active compounds read low | P35561 | actives 0.85% (n = 310,000);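 active = fluorescence ratio B-score at or below minus 3 SD of library scores, with starting-brightness B-score within 2 SD, cut at about -4.2 in these data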;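 also: channel flux triggered by added potassium and thallium sulfate stimulus; B-score of peak minus minimum fluorescence over baseline after thallium stimulus; more negative B-score means stronger Kir2.1 block with less thallium influx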
Target sequence (P35561 whole entry, looked up): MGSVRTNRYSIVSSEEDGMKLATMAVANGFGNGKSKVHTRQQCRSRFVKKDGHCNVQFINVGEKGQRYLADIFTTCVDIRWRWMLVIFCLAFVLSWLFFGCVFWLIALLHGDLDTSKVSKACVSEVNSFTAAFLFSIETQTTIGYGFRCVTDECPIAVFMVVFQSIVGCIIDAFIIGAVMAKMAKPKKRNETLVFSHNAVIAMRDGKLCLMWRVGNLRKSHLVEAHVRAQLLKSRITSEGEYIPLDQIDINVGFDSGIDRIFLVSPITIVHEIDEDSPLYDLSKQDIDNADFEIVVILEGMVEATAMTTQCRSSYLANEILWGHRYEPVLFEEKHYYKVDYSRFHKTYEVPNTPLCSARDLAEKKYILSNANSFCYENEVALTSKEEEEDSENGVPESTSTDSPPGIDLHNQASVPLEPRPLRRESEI
KCNQ1 inh – inhibitors of human KCNQ1 potassium channel; P51787; CHO-K1 KCNQ1, FluxOR thallium flux fluorescence; active compounds read high; B-score at 10 µM; actives 1.3% (n = 310,000); AID 2642;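 active = compounds whose thallium flux B-score, printed positive for inhibition, exceeds three library SD while starting fluorescence stays within three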;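 also: channel opened by potassium depolarization with thallium stimulus after 20 min compound exposure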
KCNK3 block – human KCNK3 channel inhibition, primary screen; O14649; CHO-KCNK3 thallium flux, FluxOR fluorescence; active compounds read low; B-score at 10 µM; actives 0.84% (n = 340,000); AID 602410;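 active = B-score under library mean minus 4 SD, starting fluorescence ratio at most library mean plus 5 SD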;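 also: more negative B-score means stronger inhibition of thallium flux through KCNK3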
Hits are given with their value; . = inactive; / = not tested or not shown.

SMILES	hERG protect	KCNQ1 pot	KCNK9 block	Kir21 inh	KCNQ1 inh	KCNK3 block
O=C(NC(=S)Nc1cccc(Cl)c1N1CCCCC1)c1ccco1	.	16	.	.	.	.
COc1ccc(S(=O)(=O)Nc2c(C)ccc3nsnc23)cc1OC	.	.	.	-5.12	.	.
COc1cccc(C(=O)N2CCN(c3ccccn3)CC2)c1	.	.	.	.	.	.
O=C(Cn1cnc2ccccc21)c1ccccc1	5.0	.	.	.	.	.
CN(C)c1cc(N/N=C/c2ccc(Cl)cc2)nc(N(C)C)n1	.	.	.	.	7	.
CCC(C)c1ccc(S(=O)(=O)N2CCN(C(=O)c3ccc(Cl)c(S(=O)(=O)N4CCOCC4)c3)CC2)cc1 (configuration not stated)	/	/	/	/	/	-9.6
CC(=O)OCCn1c2nc(=O)[nH]c(=O)c-2nc2cc(C)c(C)cc21	.	.	.	.	37	.
Cc1ccc(C(=O)NCC(=O)NCCSc2ccc(Br)cc2)cc1	.	.	.	.	.	.
CCCC1=NN(C(=O)C(=O)Nc2ccc(Br)cc2)C(O)(C(F)(F)F)C1 (configuration not stated)	.	.	.	.	.	.
CCCN(Cc1ccco1)S(=O)(=O)c1ccc(OC)c(OC)c1	.	.	.	-4.9	.	.
CC(=O)c1cc(CN2CCN(CC=C(C)C)C(CCO)C2)cs1 (configuration not stated)	.	.	.	.	.	.
CC(C)=CCc1c2c(c3occ(-c4ccc(O)cc4)c(=O)c3c1O)C=CC(C)(C)O2	.	.	.	.	.	.
CCc1nc(C)cn1S(=O)(=O)c1cc(C)c(OC)c(C)c1C	.	.	.	-5.6	.	.
CC(C)CC(=O)/C(=C/c1ccc(N(C)C)cc1)n1cncn1	.	.	.	.	.	.
CCOc1ccc2[nH]c(=O)c(CN(CCN3CCCC3)C(=S)Nc3ccccc3OCC)cc2c1	.	10	.	.	.	.
COC(=O)[C@@]12CCCN1[C@H](c1ccc(-c3cccc(Cl)c3)cc1)[C@H]1C(=O)N(C)C(=O)[C@H]12	.	.	-7.1	.	.	.
O=C(Nc1nccs1)c1ccc(COc2ccc(F)cc2)o1	.	.	.	.	.	.
COc1ccc(C=NNc2ccc([N+](=O)[O-])cn2)cc1	/	/	/	/	/	.
COc1ccc(CCC2(C)NC(=O)N(C(C)C(=O)Nc3ccccc3F)C2=O)cc1 (configuration not stated)	/	/	/	/	/	.
CCSc1ccccc1C(=O)Nc1ccc([N+](=O)[O-])cc1OC	.	.	.	.	.	.
CC(c1nccs1)N(C)C(=O)CCc1nnc(CCc2ccccc2)o1 (configuration not stated)	.	.	.	.	.	.
Cc1ccnc(NC(=O)CNC(=O)c2ccc3ccccc3c2)c1	.	.	.	.	.	.
C=CCSc1nc(N)c(C(=O)Nc2ccccc2)cc1C#N	.	.	.	.	.	.
Nc1cc(=O)[nH]c(SCC(=O)c2ccc(F)cc2)n1	.	.	.	.	.	.
Cc1noc(C)c1/C=N/Nc1ccccn1	6.4	.	.	.	.	.
SMILES	hERG protect	KCNQ1 pot	KCNK9 block	Kir21 inh	KCNQ1 inh	KCNK3 block
Clc1ccc(Nc2ccc(Cl)nn2)cc1	5.9	.	.	.	.	.
COc1cccc(C(=O)NNC(=O)C(=O)Nc2ccc(C)cc2)c1	27	37	.	.	.	.
O=C(c1ccc(OC2CCN(Cc3ccc(F)cc3)CC2)cc1)N1CCCC1	.	.	.	-4.2	.	.
Cc1cccc(Nc2nc(N)c([N+](=O)[O-])c(NCc3ccccc3)n2)c1	.	.	.	.	7	.
O=C(NC1CCN(Cc2ccccc2)CC1)c1ccc(Cl)cc1Cl	.	.	.	-6.5	.	.
CN(c1ccc(O)cc1)S(=O)(=O)c1ccc2ccccc2c1	.	.	.	-5.9	.	.
COc1ccc(Br)cc1/C=C/C(=O)NC(=S)Nc1ccc(CN2CCOCC2)cc1	.	.	.	.	8	.
Oc1ccc(C=NNC(=S)Nc2cccnc2)nc1	/	/	/	/	/	.
O=C(COc1ccccc1[N+](=O)[O-])Nc1ccccc1N1CCCCC1	.	.	.	.	.	.
Cc1nn(Cc2ccc(C(=O)NN)o2)c(C)c1Cl	.	.	.	.	.	.
COCCN(C(=O)COC(=O)CCCc1c[nH]c2ccccc12)c1c(N)n(Cc2ccccc2)c(=O)[nH]c1=O	/	/	/	/	/	.
COc1cc(Br)ccc1C1CC(=O)C(C)C(c2ccc(Br)cc2OC)N1 (configuration not stated)	.	.	.	.	.	.
COc1cc(C(=O)CCN2CCC(c3ccccc3)C2)cc(OC)c1OC (configuration not stated)	.	11	.	.	.	.
CCOC(=O)c1cnc2c(C)cccc2c1NCCc1ccc(OC)c(OC)c1	.	.	.	-7.6	.	.
CN(C(=O)Cn1nc(C(=O)O)c2ccccc2c1=O)C1CCCCC1	/	/	/	/	/	.
COc1ccc(NC2CCCN(C(=O)c3ccc(CSC)o3)C2)cc1OC (configuration not stated)	.	.	.	.	.	.
O=C(NCCS(=O)(=O)N1CCCCC1)c1ccccc1	.	.	.	.	.	.
COCCNC(=O)C(C)OC(=O)c1cc2sccc2n1C (configuration not stated)	5.7	.	.	.	.	.
CC(=O)Oc1cccc(C(=O)Nc2ccc(NC(=O)c3cccs3)cc2)c1	.	.	.	.	.	.
O=C(O)c1ccc(CN2C(=O)c3cccc4c([N+](=O)[O-])ccc(c34)C2=O)cc1	.	.	.	.	10	.
COc1ccccc1CN(C)CC(=O)Nc1ccc(Cl)cc1F	.	.	.	.	.	.
COc1cc2c(c(OC)c1OC)C(c1ccc(C)cc1)CC(=O)O2 (configuration not stated)	/	/	/	/	/	.
CC(c1ccccc1)n1c(-c2cccs2)nc2c(c(=O)c3ccccc3n2C)c1=O (configuration not stated)	.	.	-8.1	.	.	.
COC1=CC(=O)C(O)=C(CCCCCCC/C=C/CCCCCCCC2=C(O)C(=O)C=C(OC)C2=O)C1=O	.	.	.	.	10	.
Cc1ccc(C(=O)N2CCN(S(=O)(=O)N3CCCCCC3)CC2)cc1	.	.	.	.	.	.
COc1ccc(CN(C)C(=O)c2cccc(Oc3ccccc3)c2)c(OC)c1OC	.	.	.	-4.9	.	.
Cc1ccc(C(C)C)c(OCC(O)CN2CCc3ccccc3C2)c1 (configuration not stated)	.	.	.	-9.1	6	.
